Results published in the EternaBench riboswitch data.

Key:
MS2 coat protein [1] = assay: apparent Kd, MS2 coat protein; higher = weaker binding; RNA-MaP array; tryptophan 2.4 mM where present
Summary of the method: (§1)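 Green signal was scaled to red-channel RNA signal and control-cluster median Fmax, and the apparent Kd was taken as the median of filtered per-cluster binding-curve fits. The binding series used SNAP-549-labelled MS2 coat protein from 0.7 or 1.5 nM, doubling to 3 µM, on designs transcribed by stalled E. coli RNA polymerase on Illumina sequencing-chip clusters. Each series ran without and then with constant ligand in 100 mM Tris-HCl pH 7.5, 80 mM KCl, 4 mM MgCl2, BSA, DTT, yeast tRNA and Tween-20.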

MS2 coat protein [2] = assay: apparent Kd, MS2 coat protein; higher = weaker binding; RNA-MaP array; theophylline 2 mM where present
Summary of the method: as §1

[3] = designed as: ON switch for tryptophan, no ligand
[4] = ligand present: tryptophan, designed as: ON switch for tryptophan
[5] = designed as: OFF switch for tryptophan, no ligand
[6] = ligand present: tryptophan, designed as: OFF switch for tryptophan
[7] = designed as: OFF switch for theophylline, no ligand
[8] = ligand present: theophylline, designed as: OFF switch for theophylline
[9] = designed as: ON switch for theophylline, no ligand
[10] = ligand present: theophylline, designed as: ON switch for theophylline

## AGCCACUCGAGUGAUCCUCACGAGUGGCAACGAGGACCGGUACGGCCGCCACUCGAAUAAACAUGAGGAUCACCCAUGUAAUAAU
MS2 coat protein [1]; [3]
  apparent Kd: 70.5 nM
MS2 coat protein [1]; [4]
  apparent Kd: 49.1 nM

## UUGCCCAGUACGGCCGCCACUGUGUGCAGGGAGCCCAGGUCCACAUGAGGAUCACCCAUGUACAACAGGACCGGGUACUUGCAAU
MS2 coat protein [1]; [5]
  apparent Kd: 9.36 nM
MS2 coat protein [1]; [6]
  apparent Kd: 10.6 nM

## AGUACAUGAGGAUCACCCAUGUAUCGGUACCGAGGACCGGUACGGCCGCCACUCGCAGGACAUGAGGAUCACCCAUGUGCCGCCG
MS2 coat protein [1]; [3]
  apparent Kd: 18.9 nM
MS2 coat protein [1]; [4]
  apparent Kd: 23.8 nM

## UACUUGCUGACGGCCGCCACUAGUACAUGAGGAUCACCCAUGUACGGUCGCCCGGUGUGAUCCACUAGGACCGGGUCAGCAAGAU
MS2 coat protein [1]; [5]
  apparent Kd: 38.3 nM
MS2 coat protein [1]; [6]
  apparent Kd: 124 nM

## AUAAAUAAUAAAUAAAAUAAAGUGGGUGAACGAGGACCGGUACGGCCGCCACUCGGACAUGAGGAUCACCCAUGUCCAUGUGAAA
MS2 coat protein [1]; [5]
  apparent Kd: 17.2 nM
MS2 coat protein [1]; [6]
  apparent Kd: 51.2 nM

## GCUGUGAAGUCGGCCGCCACUGGUUAGUUUUACCUCAUGUAACAUGAGGAUCACCCAUGUAAUUUCAGGACCGGGACAACAGCAA
MS2 coat protein [1]; [5]
  apparent Kd: 278 nM
MS2 coat protein [1]; [6]
  apparent Kd: 852 nM

## ACUACAAAGUAGUAUAUACGAAAGUAUAGACGAGGACCGGUACGGCCGCCACUCGGUACCGGAAACACAUGAGGAUCACCCAUGU
MS2 coat protein [1]; [5]
  apparent Kd: 20.6 nM
MS2 coat protein [1]; [6]
  apparent Kd: 17.6 nM

## CUAAAUAUAACGGCCGCCACUUACUCAUGAGGUAACAACAUGAGGAUCACCCAUGUUUGAGGAUCAAGGACCGGGUUAUAUUUAG
MS2 coat protein [1]; [3]
  apparent Kd: 25.6 nM
MS2 coat protein [1]; [4]
  apparent Kd: 19 nM

## AAUGUAUGGCACAUGAGGAUCACCCAUGUGCGAGGACCGGUACGGCCGCCACUCGGUCCUGGGAUCUUAAUACUAUACAUUAAUG
MS2 coat protein [1]; [5]
  apparent Kd: 10.9 nM
MS2 coat protein [1]; [6]
  apparent Kd: 28.2 nM

## AACACAUGAGGAUCACCCAUGUCCAUGUACCGAGGACCGGUACGGCCGCCACUCGACAUGAGGAUCACCCAUGUUCCAUGUUGUC
MS2 coat protein [1]; [3]
  apparent Kd: 108 nM
MS2 coat protein [1]; [4]
  apparent Kd: 149 nM

## ACAUGAGGAUCACCCAUGUUAAACAGGGUGCGAGGACCGGUACGGCCGCCACUCGGACAUUAUUACGAGUGAAUGGCAACGAUGU
MS2 coat protein [1]; [5]
  apparent Kd: 15.8 nM
MS2 coat protein [1]; [6]
  apparent Kd: 15.4 nM

## AAUGAGUGGUGGUCAAACAUGGGUGAUCAACGAGGACCGGUACGGCCGCCACUCGAUAACAUGAGGAUCACCCAUGUAAUAAUAA
MS2 coat protein [1]; [5]
  apparent Kd: 234 nM
MS2 coat protein [1]; [6]
  apparent Kd: 202 nM

## ACGUUUUAGUCGGCCGCCACUGAUCUCAUGUUCAACAUGAGGAUCACCCAUGUACCUUUUUUUAUCAGGACCGGGACGUAAUAGA
MS2 coat protein [1]; [3]
  apparent Kd: 329 nM
MS2 coat protein [1]; [4]
  apparent Kd: 62.3 nM

## GAGCUGAUGUAGAGAUUUUAUUUCUGAGAUACCAGUACAGAAAUGUACCCUUGGCAGCUCAGCUUUACAUGAGGAUCACCCAUGU
MS2 coat protein [2]; [7]
  apparent Kd: 17.2 nM
MS2 coat protein [2]; [8]
  apparent Kd: 22.1 nM

## AUAACAUGAGGAUCACCCAUGUAAGCAGAUACCAGCUAGGAAACUAGCCCUUGGCAGCUGCAAUCCUCAUGUAUUGCAGCUGCAA
MS2 coat protein [2]; [7]
  apparent Kd: 15.7 nM
MS2 coat protein [2]; [8]
  apparent Kd: 36.2 nM

## AAUAAGCAGCUGCCUUCCUCAUGAGCAGAUACCAGCUAGGAAACUAGCCCUUGGCAGCUGCAACAUGAGGAUCACCCAUGUAAUA
MS2 coat protein [2]; [7]
  apparent Kd: 65.8 nM
MS2 coat protein [2]; [8]
  apparent Kd: 73 nM

## CUCCGAGGCUAUACUAUCCGCCUCAGUGAUACCAGAAUACCUAUAUUCCCUUGGCAGCAUCACAUGAGGAUCACCCAUGUGCCAU
MS2 coat protein [2]; [9]
  apparent Kd: 12.5 nM
MS2 coat protein [2]; [10]
  apparent Kd: 15.2 nM

## UCUUUCUUUGUAGAUACCAGCGUGUUAUCUUUCUUUUGACAUGAGGAUCACCCAUGUAUAUGCCCUUGGCAGCUACAUAUUCUUU
MS2 coat protein [2]; [9]
  apparent Kd: 18.5 nM
MS2 coat protein [2]; [10]
  apparent Kd: 14.2 nM

## AAAAUAAAUAAAACACGUAACAUGAAGGAUACCAGACCGGAAACGGUCCCUUGGCAGCCUCUACAUGAGGAUCACCCAUGUCGUG
MS2 coat protein [2]; [9]
  apparent Kd: 238 nM
MS2 coat protein [2]; [10]
  apparent Kd: 30.9 nM

## GAUGAUAUUGCAGAUACCAGACACAUGAGGAUCACCCAUGUCGCUGAGAUGCUGGAUCGUGUCCCUUGGCAGCUGCGAUAUCAUC
MS2 coat protein [2]; [7]
  apparent Kd: 55.1 nM
MS2 coat protein [2]; [8]
  apparent Kd: 402 nM

## AUACCUAUUGAGUCGUGUUUCUAUUCAGAUACCAGACUUUUCGUUGUCCCUUGGCAGCUGUUUUACAUGAGGAUCACCCAUGUUG
MS2 coat protein [2]; [7]
  apparent Kd: 15 nM
MS2 coat protein [2]; [8]
  apparent Kd: 17.5 nM

## UUAGAUAUGACAGAUACCAGCGUGUUGUAGAACAUGAGGAUCACCCAUGUAGUGAUCGAGCGCCCUUGGCAGCUGGUGUGUUUGG
MS2 coat protein [2]; [9]
  apparent Kd: 149 nM
MS2 coat protein [2]; [10]
  apparent Kd: 440 nM
